Assay outcomes from PubChem.
KCNQ1 inh – blocks the human KCNQ1 potassium channel; P51787; CHO-K1 KCNQ1, FluxOR thallium flux fluorescence; hits give high values; 310,000 tested, 1.3% active; B-score at 10 µM;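 active = compounds whose thallium flux B-score, printed positive for inhibition, exceeds three library SD while starting fluorescence stays within three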;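 note: channel opened by potassium depolarization with thallium stimulus after 20 min compound exposure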
KCNK3 inh – human KCNK3 channel inhibition, primary screen; O14649; CHO-KCNK3 thallium flux, FluxOR fluorescence; hits give low values; B-score at 10 µM; 340,000 tested, 0.84% active; AID 602410;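 active = B-score under library mean minus 4 SD, starting fluorescence ratio at most library mean plus 5 SD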;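 note: more negative B-score means stronger inhibition of thallium flux through KCNK3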
hERG protect – compounds protecting human hERG from proarrhythmic drug block; Q12809; CHO-hERG, FluxOR thallium flux, dofetilide IC70 present; activation (rescue from dofetilide block), less the hit threshold, % at 10 µM; 310,000 tested, 0.51% active;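 active = activation above the mean of controls blocked by dofetilide plus 5 SD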;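 note: thallium influx through hERG after potassium depolarization seen as dye fluorescence rise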
Kir21 inh – blocks the mouse Kir2.1 inward-rectifier potassium channel; P35561; HEK293-Kir2.1, FluxOR thallium flux fluorescence; hits give low values; B-score at 10 µM; 310,000 tested, 0.85% active; AID 1672;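 active = fluorescence ratio B-score at or below minus 3 SD of library scores, with starting-brightness B-score within 2 SD, cut at about -4.2 in these data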;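 note: channel flux triggered by added potassium and thallium sulfate stimulus; B-score of peak minus minimum fluorescence over baseline after thallium stimulus; more negative B-score means stronger Kir2.1 block with less thallium influx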
KCNK9 inh – inhibitors of human KCNK9 two-pore domain potassium channel. Q9NPC2. HEK293 KCNK9, FluxOR thallium flux fluorescence; hits give low values. B-score at 10 µM. 310,000 tested, 1.2% active. AID 488922;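 active = ratio B-score over 3 SD below the library mean, with starting fluorescence within 5 SD of its mean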;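 note: negative B-score means less thallium flux so channel inhibition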
KCNQ1 act – human KCNQ1 channel potentiation or activation | P51787 | CHO-K1 KCNQ1, thallium flux FluxOR fluorescence; hits give high values | B-score at 10 µM | 310,000 tested, 0.35% active | AID 2648;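 active = fluorescence ratio B-score, a plate-corrected score, at least three library SD, with initial intensity B-score within 5 SD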
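System: Stable KCNQ1 CHO-K1 line | Incubation: 90 min dye loading and 20 min compound exposure, both at room temperature | Measure: Ratio B score | Medium: Assay buffer for compound exposure, DMSO matched across wells | Compound dosing: Single-concentration screen | Probe or stimulus: K+/Tl+ depolarizing stimulus | Measured by: Kinetic FluxOR fluorescence, 10 s baseline plus 110 s post-stimulus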
An asterisk follows results filed as active; i = inactive; · = no result given. Sampled rows, rich in hits. Any-hit rate of the full collection: about 3.7%.

SMILES	KCNQ1 inh	KCNK3 inh	hERG protect	Kir21 inh	KCNK9 inh	KCNQ1 act
O=C(COc1ccc(Br)cc1)Nc1ccncc1	i	i	-13	3	i	i
O=C(NC(=S)Nc1ccccc1N1CCCCC1)c1cccs1	i	i	7.5*	-0.38	i	12*
COC(=O)C1=C(C(=O)OC)[C@@H]2N(C)c3ccccc3[C@@]23C[C@@H](C(=O)OC)N(C(=O)c2ccc(Br)cc2)C3=N1	i	i	-8	-2.4	i	30*
CCCCC(=O)Nc1ccc(NCc2ccc(C)s2)cc1	i	i	8.6*	-0.29	i	i
O=C(O)c1cccc2c1Cc1cc(Cl)ccc1-2	·	i	·	·	·	·
O=[N+]([O-])c1ccc(CSc2nnc(-c3cccnc3)o2)cc1	i	i	-8	1.1	i	i
COc1cc(/C=N/O)cc(Br)c1OCC(=O)NCc1ccccc1	i	i	-7	-6*	i	i
Cc1cc(-n2c(C)cc(C(=O)CSc3ncnc4ccccc34)c2C)no1	6*	i	-19	0.84	i	i
COCCC(=O)N1CCC(Oc2ccc(C(=O)NCCc3ccccn3)cc2)CC1	i	i	-6	1.1	i	i
O=c1c(-c2ccccc2)[n+]([O-])c2ccccc2n1O	i	i	13*	-0.13	i	i
Cc1ccc2c(c1)N(C(=O)CCC(=O)N1CCN(c3ccccn3)CC1)CC(C)O2 (stereo unspecified)	i	i	-11	-0.05	i	i
N#CC1(CCCN2CCCCC2)c2ccccc2CCc2ccccc21	i	i	-11	-5.6*	i	i
O=C(Nc1ccc(Cl)cn1)c1ccc2nccnc2c1	i	i	-6	0.39	i	i
COc1ccc(F)cc1S(=O)(=O)Nc1cccc(C(=O)O)c1	i	i	-1	1	i	i
CN(C(=O)COC(=O)c1cc(S(=O)(=O)N2CCOCC2)ccc1Cl)C1CCS(=O)(=O)C1 (stereo unspecified)	i	i	-10	-2.3	i	i
Cc1ccc(-n2cc(-c3ccc([N+](=O)[O-])cc3)[nH]c2=S)c(C)c1	i	i	7.2*	0.03	i	i
Cc1ccc(-c2csc3nc[nH]c(=S)c23)cc1C	i	i	56*	0.15	i	24*
COc1cccc(NC(=O)CN(C)C(=O)[C@@H]2CCCN2C(=O)c2cccs2)c1	·	i	·	·	·	·
Cc1ccc(S(=O)(=O)NN2C(=O)c3ccccc3NC2c2ccccn2)cc1 (stereo unspecified)	i	i	-10	-1.4	i	i
COc1ccc(N2CCN(C(=O)[C@@H]3CCCN3C3=NS(=O)(=O)c4ccccc43)CC2)cc1	·	i	·	·	·	·
NNC(=O)Cn1nc(Cc2ccccc2)n(N)c1=O	·	i	·	·	·	·
CCOC(=O)c1cnc2c(C)cccc2c1NCCc1ccc(OC)c(OC)c1	i	i	-13	-7.6*	i	i
COc1cccc(NC(=O)c2ccco2)c1	i	i	-7	-1.1	i	i
CC1CCN(C(=O)CN(c2ccc3c(c2)OCCO3)S(=O)(=O)c2ccccc2)CC1	i	i	-9	-0.18	i	i
Cn1cc(C(CO)Cc2ccccc2)c2ccccc21 (stereo unspecified)	·	i	·	·	·	·
SMILES	KCNQ1 inh	KCNK3 inh	hERG protect	Kir21 inh	KCNK9 inh	KCNQ1 act
CCOC(=O)c1c(NC(=O)CCCC(=O)O)sc2c1CCC2	i	i	-1	0.06	i	i
O=C(COC(=O)/C=C/c1cccc(Cl)c1)NC1CCCC1	·	i	·	·	·	·
COc1cc(OC)c(NC(=O)c2cc3ccccc3cc2O)cc1Cl	·	-9.2*	·	·	·	·
N#C/C(=C\c1cccc(Br)c1)C(=O)N1CCCCC1	i	i	-13	-6.9*	i	i
c1ccc(COc2ccc(CNCc3cccs3)cc2)cc1	i	i	-14	-13*	i	i
CC(C)(C)[C@H]1COC(=O)[C@H](NC(=O)OCC2c3ccccc3-c3ccccc32)C/C=C\C[C@@H](CC(=O)N[C@@H](CO)Cc2ccccc2)C(=O)N1	·	i	·	·	·	·
O=C1CN(c2nc(-c3ccccc3)c3cc(Cl)ccc3n2)c2ccccc2N1	i	i	-12	0.39	i	i
CCN(CC(=O)N1CCC(C(N)=O)CC1)S(=O)(=O)c1ccc(Cl)cc1	i	i	-6	1	i	i
Cc1ccc(N(CC(=O)Nc2cc(Cl)ccc2Oc2ccccc2)S(C)(=O)=O)cc1C	i	i	-6	0.77	-7.5*	i
C=CCNCCCOc1ccc(Cl)cc1C(C)(C)C	i	i	-20	-14*	i	i
COC(=O)c1ccc(-c2noc(CN(C)Cc3ccncc3C)n2)cc1	i	i	-26	0.05	i	i
COCCCNCCOCCOc1ccc(Cl)cc1C(C)(C)C	i	i	-13	-6.2*	i	i
CCn1c(SCC(=O)Nc2ccc3c(c2)OCO3)nc2c(c1=O)SC(C)C2 (stereo unspecified)	i	i	-15	-0.07	i	i
COC(=O)c1c(NS(=O)(=O)c2ccc(C)cc2)sc2c1CCC(C)C2 (stereo unspecified)	·	i	·	·	·	·
CCn1c(=O)c2cc(C(=O)N(C)c3cc(C)ccc3OC)sc2c2ccccc21	i	i	-13	-0.93	-15*	i
COc1ccc(S(=O)(=O)Nc2nc3ccccc3nc2Nc2ccc3c(c2)OCO3)cc1	i	·	-10	-0.46	i	i
CCCc1ccc(NS(=O)(=O)c2c(C)oc(C)c2C(=O)OC)cc1	i	i	-6	-1.1	i	i
Cc1cccc(CN2C(=O)/C(=C\c3ccc(C(=O)NCCCN4CCN(C)CC4)cc3)Oc3ccccc32)c1	i	i	-31	0.22	i	i
O=C(NNS(=O)(=O)c1ccc(F)cc1)c1cc(Cl)ccc1O	i	i	-12	-0.02	i	i
N#CC(=NCc1cccnc1)C1=C(O)c2ccccc2C1=O	i	i	-11	0.55	i	i
O=C(CSc1ccc2nnc(-c3ccccn3)n2n1)Nc1cccc(F)c1	i	i	-7	0.2	i	i
COC(=O)C1=C(C(=O)OC)[C@@H]2N(Cc3ccccc3)c3ccccc3[C@@]23C[C@@H](C(=O)OC)N(C(=O)CC(C)C)C3=N1	i	i	-4	-0.41	-7.9*	i
Cc1ccc(/C([O-])=C(/C(=S)NCc2ccco2)[n+]2ccccc2)cc1	i	·	-7	1.4	i	i
CCOc1ccc(/C=N/NC(=O)NC23CC4CC(CC(C4)C2)C3)cc1O	9*	i	-21	-0.06	i	i
COC(=O)c1c(NC(=S)Nc2ccc(F)cc2[N+](=O)[O-])sc2c1CCCCC2	i	i	6.4*	-0.23	i	10*
Cc1ccc(S(=O)(=O)N(C)c2ccc(OC(=O)c3cccs3)cc2)cc1	·	-9.5*	·	·	·	·
Cc1ccc(C)c(N2CCN(CCCNC(=O)Cn3cccc3C(=O)c3ccccc3C)CC2)c1	i	i	-27	-7.4*	i	i
